Calls of active or inactive are those of the source. The rule behind the calls is not given here.
System: Rattus norvegicus
Experiment: Neurotoxicity in rat at 30 mg/kg, po after 0.5 hrs by rotarod test
Type: toxicity, organism-based
Parameters: dose 30 mg/kg, route oral
Details: in vivo
Procedure, shortened: (§1)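 Phase VIa: oral administration to rats, four animals, fixed 30 mg/kg; MES protection and rota-rod neurotoxicity read at 0.25, 0.5, 1, 2 and 4 h post dose. Reported as number of animals protected (or showing toxicity) over number tested.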

| SMILES | Activity |
| --- | --- |
| O=C1CC2(CCCCC2)C(=O)N1Nc1ccc(Cl)cc1Cl | Non-toxic |
| O=C1CC2(CCCC2)C(=O)N1Nc1ccccc1Cl | Non-toxic |
| O=C1CC2(CCCC2)C(=O)N1Nc1ccc(Cl)cc1Cl | Non-toxic |

Organism: Rattus norvegicus
Experiment: Displacement of [3H]muscimol from GABAA receptor in rat brain cortex
Type: tissue-based
Details: not given
Procedure, shortened: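 Rat brain membranes washed repeatedly in ice-cold 50 mM Tris-HCl pH 7.4, stored at −20 °C at least 18 h; incubated 10 min at 0 °C with 3 nM [3H]muscimol (stock) and eight test concentrations 10^-11–10^-4 M; nonspecific binding with GABA; filtration, scintillation counting, duplicates, iterative curve fitting.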

| SMILES | Activity |
| --- | --- |
| O=C1CC2(CCCCC2)C(=O)N1Nc1ccc(Br)cc1 | inactive |
| O=C1CC2(CCCCC2)C(=O)N1Nc1ccc(Cl)cc1Cl | inactive |
| O=C1CC2(CCCC2)C(=O)N1Nc1ccc(Br)cc1 | inactive |
| O=C1CC2(CCCC2)C(=O)N1Nc1ccc(Cl)cc1Cl | inactive |

System: Rattus norvegicus
Experiment: Neurotoxicity in rat at 30 mg/kg, po after 2 hrs by rotarod test
Type: toxicity, organism-based
Parameters: dose 30 mg/kg, route oral
Details: in vivo
Procedure, shortened: as §1

| SMILES | Activity |
| --- | --- |
| O=C1CC2(CCCCC2)C(=O)N1Nc1ccc(Cl)cc1Cl | Non-toxic |
| O=C1CC2(CCCC2)C(=O)N1Nc1ccccc1Cl | Non-toxic |
| O=C1CC2(CCCC2)C(=O)N1Nc1ccc(Cl)cc1Cl | Non-toxic |

System: Rattus norvegicus
Experiment: Neurotoxicity in rat at 30 mg/kg, po after 1 hr by rotarod test
Type: toxicity, organism-based
Parameters: dose 30 mg/kg, route oral
Details: in vivo
Procedure, shortened: as §1

| SMILES | Activity |
| --- | --- |
| O=C1CC2(CCCCC2)C(=O)N1Nc1ccc(Cl)cc1Cl | Non-toxic |
| O=C1CC2(CCCC2)C(=O)N1Nc1ccccc1Cl | Non-toxic |
| O=C1CC2(CCCC2)C(=O)N1Nc1ccc(Cl)cc1Cl | Non-toxic |

System: Rattus norvegicus
Experiment: Anticonvulsant activity in po dosed rat after 2 hrs by subcutaneous pentylenetetrazole test
Type: functional
Details: not given
Procedure, shortened: (§2)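 Phase II quantification in rats after oral dosing: median effective dose in MES and scPTZ seizure tests determined at the previously estimated time of peak effect, 2 h.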

| SMILES | ED50 [mg/kg] | TD50 [mg/kg] |
| --- | --- | --- |
| O=C1CC2(CCCC2)C(=O)N1Nc1ccc(Cl)cc1Cl | > 125 | > 250 |

System: Mus musculus
Experiment: Anticonvulsant activity in ip dosed mouse after 0.5 hrs by maximal electroshock test
Type: functional
Details: not given
Procedure, shortened: (§3)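 Phase I screen: intraperitoneal injection into mice as suspension in 0.5% methylcellulose at 30, 100 and 300 mg/kg; MES, subcutaneous pentylenetetrazole and rota-rod minimal motor impairment assessed at 0.5 h and 4 h after dosing (2 h also reported for some MES readings). Value is minimum dose showing activity or toxicity.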

| SMILES | Activity [mg/kg] |
| --- | --- |
| O=C1CC2(CCCC2)C(=O)N1Nc1ccccc1Cl | 300 |
| O=C1CC2(CCCC2)C(=O)N1Nc1ccc(Cl)cc1Cl | 100 |

System: Mus musculus
Experiment: Anticonvulsant activity in ip dosed mouse after 0.5 hrs by subcutaneous pentylenetetrazole test
Type: functional
Details: not given
Procedure, shortened: as §3

| SMILES | Activity [mg/kg] |
| --- | --- |
| CC1CCCCC12CC(=O)N(Nc1ccc(Cl)cc1Cl)C2=O (stereo unspecified) | 300 |
| O=C1CC2(CCCC2)C(=O)N1Nc1ccc(Br)cc1 | 300 |
| O=C1CC2(CCCC2)C(=O)N1Nc1ccccc1Cl | 300 |

System: Mus musculus
Experiment: Anticonvulsant activity in ip dosed mouse after 2 hrs by maximal electroshock test
Type: functional
Details: not given
Procedure, shortened: as §3

| SMILES | Activity [mg/kg] |
| --- | --- |
| O=C1CC2(CCCC2)C(=O)N1Nc1ccc(Br)cc1 | 100 |
| CC1CCCCC12CC(=O)N(Nc1ccc(Br)cc1)C2=O (stereo unspecified) | 100 |

System: Mus musculus
Experiment: Anticonvulsant activity in ip dosed mouse after 4 hrs by maximal electroshock test
Type: functional
Details: not given
Procedure, shortened: as §3

| SMILES | Activity [mg/kg] |
| --- | --- |
| O=C1CC2(CCCCC2)C(=O)N1Nc1ccc(Br)cc1 | 100 |
| O=C1CC2(CCCCC2)C(=O)N1Nc1ccc(Cl)cc1Cl | 100 |
| CC1CCCCC12CC(=O)N(Nc1ccc(Cl)cc1Cl)C2=O (stereo unspecified) | 300 |
| O=C1CC2(CCCC2)C(=O)N1Nc1ccc(Br)cc1 | 300 |
| CC1CCCCC12CC(=O)N(Nc1ccc(Br)cc1)C2=O (stereo unspecified) | 300 |
| O=C1CC2(CCCC2)C(=O)N1Nc1ccc(Cl)cc1Cl | 300 |

System: Mus musculus
Experiment: Anticonvulsant activity in ip dosed mouse after 4 hrs by subcutaneous pentylenetetrazole test
Type: functional
Details: not given
Procedure, shortened: as §3

| SMILES | Activity [mg/kg] |
| --- | --- |
| O=C1CC2(CCCCC2)C(=O)N1Nc1ccc(Cl)cc1Cl | 300 |

System: not listed separately
Experiment: Lipophilicity, log kw of compound by RP-HPLC
Type: physicochemical
Details: not given
Procedure, shortened: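 RP-HPLC on end-capped C18 column, acetonitrile-containing mobile phase at several concentrations; uracil as unretained marker for dead volume; UV detection at 214 nm, room temperature; three measurement sets averaged; log kw obtained by extrapolation of linear log k versus organic modifier fraction (log k = log kw − Sφ).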

| SMILES | logKw |
| --- | --- |
| O=C1CC2(CCCCC2)C(=O)N1Nc1ccc(Br)cc1 | 2.337 |
| O=C1CC(C2CCCCC2)C(=O)N1Nc1ccc(Cl)cc1Cl (stereo unspecified) | 2.896 |
| O=C1CC2(CCCCC2)C(=O)N1Nc1ccc(Cl)cc1Cl | 2.634 |
| CC1CCCC2(CC(=O)N(Nc3ccc(Cl)cc3Cl)C2=O)C1 (stereo unspecified) | 2.976 |
| CC1CCCCC12CC(=O)N(Nc1ccc(Cl)cc1Cl)C2=O (stereo unspecified) | 2.847 |
| O=C1CC2(CCCC2)C(=O)N1Nc1ccc(Br)cc1 | 2.115 |
| O=C1CC2(CCCC2)C(=O)N1Nc1ccccc1Cl | 2.095 |
| CC1CCC2(CC1)CC(=O)N(Nc1ccc(Cl)cc1Cl)C2=O (stereo unspecified) | 2.977 |
| O=C1CC2(CCCCC2)C(=O)N1Nc1ccccc1Cl | 2.322 |
| CC1CCCCC12CC(=O)N(Nc1ccc(Br)cc1)C2=O (stereo unspecified) | 2.561 |
| O=C1CC2(CCCC2)C(=O)N1Nc1ccc(Cl)cc1Cl | 2.419 |
| O=C1CC(C2CCCCC2)C(=O)N1Nc1ccccc1Cl (stereo unspecified) | 2.536 |
| CC1CCCCC12CC(=O)N(Nc1ccccc1Cl)C2=O (stereo unspecified) | 2.515 |

System: Rattus norvegicus
Experiment: Neurotoxicity in rat at 30 mg/kg, po after 0.25 hrs by rotarod test
Type: toxicity, organism-based
Parameters: dose 30 mg/kg, route oral
Details: in vivo
Procedure, shortened: as §1

| SMILES | Activity |
| --- | --- |
| O=C1CC2(CCCCC2)C(=O)N1Nc1ccc(Cl)cc1Cl | Non-toxic |
| O=C1CC2(CCCC2)C(=O)N1Nc1ccccc1Cl | Non-toxic |
| O=C1CC2(CCCC2)C(=O)N1Nc1ccc(Cl)cc1Cl | Non-toxic |

System: Mus musculus
Experiment: Neurotoxicity in ip dosed mouse after 4 hrs by rotarod test
Type: toxicity, organism-based
Details: in vivo
Procedure, shortened: as §3

| SMILES | Activity [mg/kg] |
| --- | --- |
| CC1CCC2(CC1)CC(=O)N(Nc1ccc(Cl)cc1Cl)C2=O (stereo unspecified) | 100 |
| CC1CCCCC12CC(=O)N(Nc1ccc(Br)cc1)C2=O (stereo unspecified) | 300 |

System: Mus musculus
Experiment: Toxicity in mouse at 30 mg/kg, ip
Type: organism-based
Parameters: dose 30 mg/kg, route intraperitoneal
Details: in vivo
Procedure, shortened: as §3

| SMILES | Activity |
| --- | --- |
| O=C1CC2(CCCCC2)C(=O)N1Nc1ccc(Br)cc1 | Toxic |

System: Mus musculus
Experiment: Neurotoxicity in ip dosed mouse after 0.5 hrs by rotarod test
Type: toxicity, organism-based
Details: in vivo
Procedure, shortened: as §3

| SMILES | Minimum neurotoxic dose [mg/kg] |
| --- | --- |
| O=C1CC2(CCCCC2)C(=O)N1Nc1ccc(Br)cc1 | 30 |
| O=C1CC2(CCCC2)C(=O)N1Nc1ccc(Br)cc1 | 100 |
| CC1CCC2(CC1)CC(=O)N(Nc1ccc(Cl)cc1Cl)C2=O (stereo unspecified) | 100 |
| O=C1CC2(CCCC2)C(=O)N1Nc1ccc(Cl)cc1Cl | 300 |
| CC1CCCCC12CC(=O)N(Nc1ccccc1Cl)C2=O (stereo unspecified) | 100 |

System: Mus musculus
Experiment: Anticonvulsant activity in mouse at 100 mg/kg, ip
Type: functional, organism-based
Parameters: dose 100 mg/kg
Details: not given
Procedure, shortened: as §3

| SMILES | Activity |
| --- | --- |
| O=C1CC2(CCCCC2)C(=O)N1Nc1ccc(Br)cc1 | Active |
| O=C1CC2(CCCCC2)C(=O)N1Nc1ccc(Cl)cc1Cl | Active |
| O=C1CC2(CCCC2)C(=O)N1Nc1ccc(Cl)cc1Cl | Active |

System: Rattus norvegicus
Experiment: Anticonvulsant activity in po dosed rat after 2 hrs by maximal electroshock test
Type: functional
Details: not given
Procedure, shortened: as §2

| SMILES | ED50 [mg/kg] | TD50 [mg/kg] |
| --- | --- | --- |
| O=C1CC2(CCCC2)C(=O)N1Nc1ccc(Cl)cc1Cl | > 180 | > 250 |

System: Mus musculus
Experiment: Anticonvulsant activity in mouse at 300 mg/kg, ip
Type: functional, organism-based
Parameters: dose 300 mg/kg
Details: not given
Procedure, shortened: as §3

| SMILES | Activity |
| --- | --- |
| O=C1CC(C2CCCCC2)C(=O)N1Nc1ccc(Cl)cc1Cl (stereo unspecified) | inactive |
| CC1CCCC2(CC(=O)N(Nc3ccc(Cl)cc3Cl)C2=O)C1 (stereo unspecified) | inactive |
| CC1CCCCC12CC(=O)N(Nc1ccc(Cl)cc1Cl)C2=O (stereo unspecified) | Active |
| O=C1CC2(CCCC2)C(=O)N1Nc1ccc(Br)cc1 | Active |
| O=C1CC2(CCCC2)C(=O)N1Nc1ccccc1Cl | Active |
| CC1CCC2(CC1)CC(=O)N(Nc1ccc(Cl)cc1Cl)C2=O (stereo unspecified) | inactive |
| O=C1CC2(CCCCC2)C(=O)N1Nc1ccccc1Cl | inactive |
| CC1CCCCC12CC(=O)N(Nc1ccc(Br)cc1)C2=O (stereo unspecified) | Active |
| O=C1CC(C2CCCCC2)C(=O)N1Nc1ccccc1Cl (stereo unspecified) | inactive |
| CC1CCCCC12CC(=O)N(Nc1ccccc1Cl)C2=O (stereo unspecified) | inactive |

System: Rattus norvegicus
Experiment: Neurotoxicity in rat at 30 mg/kg, po after 4 hrs by rotarod test
Type: toxicity, organism-based
Parameters: dose 30 mg/kg, route oral
Details: in vivo
Procedure, shortened: as §1

| SMILES | Activity |
| --- | --- |
| O=C1CC2(CCCCC2)C(=O)N1Nc1ccc(Cl)cc1Cl | Non-toxic |
| O=C1CC2(CCCC2)C(=O)N1Nc1ccccc1Cl | Non-toxic |
| O=C1CC2(CCCC2)C(=O)N1Nc1ccc(Cl)cc1Cl | Non-toxic |
